From the array DNA melting data of Ke et al. (doi:10.1101/2024.01.08.574731) come the findings set out here.

A short description of data set [1]: melting temperature; fluorescence melt of hairpins on a sequencing array, two-state fit, raised by 9.35 °C to match UV melts. The conditions noted are these: sodium 0.088 M. A digest of the protocol:
(§1)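 Folding enthalpy and melting temperature come from bootstrapped two-state fits to Cy3 fluorescence of library hairpins carrying annealed Cy3 and quencher oligos on a sequenced MiSeq flow cell. Imaging was done in 50 mM Na-HEPES pH 8.0, 25 mM NaCl, stepping by 2.5 °C up to 60 °C, and signals were normalised to pre-quench Cy3 and to control constructs. Results of four replicates were combined by inverse variance, and fitted temperatures were raised by 9.35 °C to match UV melts.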

Data set [2] can be described thus: folding enthalpy; higher = less favourable; fluorescence melt of hairpins on a sequencing array, two-state fit. Particulars: sodium 0.088 M. The method in brief: as §1

With GATCACATAGGTGATC ((((((....)))))), the Tm in data set [1] turned out to be 55.8 °C. Further, the folding enthalpy in data set [2] is -39.1 kcal/mol.
As for GATCACATAGTGATC ((((((...)))))), the Tm in data set [1] is 62.4 °C. The folding enthalpy in data set [2] is -40 kcal/mol.
As to GATCACATGCGTGATC ((((((....)))))), the Tm in data set [1] stood at 57.8 °C. The folding enthalpy in data set [2] is -38.4 kcal/mol.
For GATCACCAAGTGATC ((((((...)))))), the Tm in data set [1] came to 52.5 °C. Also, the folding enthalpy in data set [2] was -36.8 kcal/mol.
Taken in the same sequence, the figures for GATCACCACTGTGATC ((((((....)))))) were 56.1 °C and -43.5 kcal/mol.
Taken in the same sequence, the figures for GATCACCAGGGTGATC ((((((....)))))) were 62.2 °C and -36.5 kcal/mol.
As to GATCACCATGTGATC ((((((...)))))), the Tm in data set [1] is 59.2 °C. In data set [2], the folding enthalpy is -33 kcal/mol.
With GATCACCCACGTGATC ((((((....)))))), the Tm in data set [1] was determined as 56.5 °C. Besides, in data set [2], the folding enthalpy was -47 kcal/mol.
For GATCACCCATGTGATC ((((((....)))))), in data set [1], the Tm stood at 55.7 °C. Further, the folding enthalpy in data set [2] was -33.8 kcal/mol.
Take GATCACCCCAGTGATC ((((((....)))))): the Tm in data set [1] came out at 60 °C. The folding enthalpy in data set [2] was -44.7 kcal/mol.
Regarding GATCACCGAAAGGTTATC (((.(((....))).))), the Tm in data set [1] is 40.4 °C. Also, the folding enthalpy in data set [2] is -27.7 kcal/mol.
For the sequence GATCACCGGAGTGATC ((((((....)))))), the Tm in data set [1] was 57.7 °C. In addition, the folding enthalpy in data set [2] was -41.2 kcal/mol.
The like results for GATCACCGTAGTGATC ((((((....)))))) were, in that order, 57 °C and -51.1 kcal/mol.
Taken in the same sequence, the figures for GATCACCTGAGTGATC ((((((....)))))) were 57 °C and -35.8 kcal/mol.
The like results for GATCACCTGGTGATC ((((((...)))))) were, in that order, 58.1 °C and -33.1 kcal/mol.
As for GATCACCTTAGTGATC ((((((....)))))), the Tm in data set [1] was 59.3 °C. The folding enthalpy in data set [2] is -39.1 kcal/mol.
Take GATCACGAAAGTGCTATC ((((((....)))..))): the Tm in data set [1] is 26.1 °C. In addition, in data set [2], the folding enthalpy was -12.1 kcal/mol.
Taken in the same sequence, the figures for GATCACGAACGTGATC ((((((....)))))) were 67.3 °C and -42.4 kcal/mol.
The like results for GATCACGACCGTGATC ((((((....)))))) were, in that order, 63.6 °C and -46.1 kcal/mol.
Taken in the same sequence, the figures for GATCACGCAGGTGATC ((((((....)))))) were 64.2 °C and -39.6 kcal/mol.
GATCACGCCGGTGATC ((((((....)))))): the Tm in data set [1] amounted to 60.7 °C. The folding enthalpy in data set [2] was -38.7 kcal/mol.
Taken in the same sequence, the figures for GATCACGGCCGTGATC ((((((....)))))) were 66.3 °C and -49.1 kcal/mol.
As to GATCACGTCGGTGATC ((((((....)))))), the Tm in data set [1] turned out to be 59.7 °C. For the same sequence, in data set [2], the folding enthalpy was -36.5 kcal/mol.
In the case of GATCACGTGCGTGATC ((((((....)))))), the Tm in data set [1] was found to be 59.7 °C. Further, the folding enthalpy in data set [2] was -45.1 kcal/mol.
The like results for GATCACTACTGTGATC ((((((....)))))) were, in that order, 56.5 °C and -42 kcal/mol.
The like results for GATCACTAGCGTGATC ((((((....)))))) were, in that order, 55.1 °C and -41.8 kcal/mol.
For GATCACTATAGTGATC ((((((....)))))), the Tm in data set [1] was 58.8 °C. In addition, the folding enthalpy in data set [2] is -38.1 kcal/mol.
Taken in the same sequence, the figures for GATCACTCAGTGATC ((((((...)))))) were 58.3 °C and -35.5 kcal/mol.
Regarding GATCACTCTGTGATC ((((((...)))))), in data set [1], the Tm stood at 61.6 °C. Moreover, the folding enthalpy in data set [2] is -35.8 kcal/mol.
Taken in the same sequence, the figures for GATCACTGAAGTGATC ((((((....)))))) were 56.8 °C and -36.4 kcal/mol.
On to GATCACTGCGTGATC ((((((...)))))), for which, in data set [1], the Tm came out at 61 °C. Also, in data set [2], the folding enthalpy is -26.3 kcal/mol.
Taken in the same sequence, the figures for GATCACTTAGTGATC ((((((...)))))) were 58.6 °C and -37 kcal/mol.
GATCACTTCAGTGATC ((((((....)))))): the Tm in data set [1] is 63.9 °C. Besides, the folding enthalpy in data set [2] was -46.6 kcal/mol.
The like results for GATCACTTGCGTGATC ((((((....)))))) were, in that order, 55.9 °C and -40.7 kcal/mol.
Take GATCAGAATCCTGATC ((((((....)))))): the Tm in data set [1] came out at 46.9 °C. In addition, in data set [2], the folding enthalpy was -31 kcal/mol.
Turning to GATCAGACGTCTGATC ((((((....)))))), the Tm in data set [1] came out at 55 °C. For the same sequence, the folding enthalpy in data set [2] was -60.5 kcal/mol.
Regarding GATCAGACTCTGATC ((((((...)))))), the Tm in data set [1] came to 47.1 °C. Also, the folding enthalpy in data set [2] was -35 kcal/mol.
As for GATCAGAGTCTGATC ((((((...)))))), the Tm in data set [1] is 47.4 °C. In addition, the folding enthalpy in data set [2] was -39.1 kcal/mol.
The like results for GATCAGATAACTGATC ((((((....)))))) were, in that order, 46.8 °C and -34.5 kcal/mol.
As to GATCAGATCACTGATC ((((((....)))))), in data set [1], the Tm was 49.9 °C. Besides, the folding enthalpy in data set [2] was -28.6 kcal/mol.
As for GATCAGATCTCTGATC ((((((....)))))), in data set [1], the Tm is 50.7 °C. Also, the folding enthalpy in data set [2] was -40 kcal/mol.
As to GATCAGATTCCTGATC ((((((....)))))), the Tm in data set [1] came out at 48.5 °C. Also, in data set [2], the folding enthalpy was -39 kcal/mol.
The like results for GATCAGATTCTGATC ((((((...)))))) were, in that order, 48.5 °C and -29.7 kcal/mol.
For the sequence GATCAGCAGCTGATC ((((((...)))))), the Tm in data set [1] turned out to be 48.8 °C. Further, the folding enthalpy in data set [2] is -48.4 kcal/mol.
The like results for GATCAGCCAACTGATC ((((((....)))))) were, in that order, 49.6 °C and -33.8 kcal/mol.
The like results for GATCAGCCCTCTGATC ((((((....)))))) were, in that order, 50.1 °C and -35.3 kcal/mol.
With GATCAGCCTTCTGATC ((((((....)))))), in data set [1], the Tm is 48.5 °C. Moreover, the folding enthalpy in data set [2] is -37.9 kcal/mol.
Regarding GATCAGCGAAAGCTTATC (((.(((....))).))), the Tm in data set [1] was determined as 38.9 °C. Further, in data set [2], the folding enthalpy was -20.2 kcal/mol.
The like results for GATCAGCGACTGATC ((((((...)))))) were, in that order, 46.8 °C and -33.1 kcal/mol.
In the case of GATCAGCGCACTGATC ((((((....)))))), the Tm in data set [1] was determined as 52.5 °C. Also, in data set [2], the folding enthalpy is -40.4 kcal/mol.
The like results for GATCAGCGTCTGATC ((((((...)))))) were, in that order, 49.9 °C and -38.8 kcal/mol.
The like results for GATCAGCGTGCTGATC ((((((....)))))) were, in that order, 67.2 °C and -37.1 kcal/mol.
The like results for GATCAGCTACCTGATC ((((((....)))))) were, in that order, 48.9 °C and -40 kcal/mol.
Consider GATCAGCTCCTGATC ((((((...)))))), for which the Tm in data set [1] was determined as 50 °C. The folding enthalpy in data set [2] is -43.2 kcal/mol.
Taken in the same sequence, the figures for GATCAGCTGCTGATC ((((((...)))))) were 50.7 °C and -47.7 kcal/mol.
Taken in the same sequence, the figures for GATCAGCTGGCTGATC ((((((....)))))) were 64.4 °C and -34.1 kcal/mol.
On to GATCAGCTGTCTGATC ((((((....)))))), for which, in data set [1], the Tm was 50.3 °C. Further, the folding enthalpy in data set [2] is -38.9 kcal/mol.
As to GATCAGCTTCCTGATC ((((((....)))))), the Tm in data set [1] was 49.6 °C. Further, the folding enthalpy in data set [2] is -44.1 kcal/mol.
On to GATCAGGAACTGATC ((((((...)))))), for which the Tm in data set [1] was 60.6 °C. Further, in data set [2], the folding enthalpy is -39.4 kcal/mol.
Regarding GATCAGGATCTGATC ((((((...)))))), in data set [1], the Tm amounted to 48 °C. For the same sequence, the folding enthalpy in data set [2] is -32.1 kcal/mol.
On to GATCAGGCAGCTGATC ((((((....)))))), for which the Tm in data set [1] amounted to 52.4 °C. Further, the folding enthalpy in data set [2] is -34.2 kcal/mol.
Take GATCAGGCTCCTGATC ((((((....)))))): in data set [1], the Tm is 52.5 °C. In data set [2], the folding enthalpy is -42.8 kcal/mol.
Taken in the same sequence, the figures for GATCAGGCTGCTGATC ((((((....)))))) were 50.4 °C and -46.2 kcal/mol.
The like results for GATCAGGCTTCTGATC ((((((....)))))) were, in that order, 50.3 °C and -37.1 kcal/mol.
The like results for GATCAGGGACCTGATC ((((((....)))))) were, in that order, 54.3 °C and -50.5 kcal/mol.
Regarding GATCAGGGTACTGATC ((((((....)))))), in data set [1], the Tm came out at 55.5 °C. For the same sequence, in data set [2], the folding enthalpy is -41 kcal/mol.
Taken in the same sequence, the figures for GATCAGGGTTCTGATC ((((((....)))))) were 50.8 °C and -42.1 kcal/mol.
With GATCAGGTCTCTGATC ((((((....)))))), the Tm in data set [1] is 53.4 °C. Further, in data set [2], the folding enthalpy is -50.3 kcal/mol.
The like results for GATCAGGTGCCTGATC ((((((....)))))) were, in that order, 51.6 °C and -37 kcal/mol.
In the case of GATCAGGTGTCTGATC ((((((....)))))), the Tm in data set [1] came out at 50.9 °C. Moreover, the folding enthalpy in data set [2] is -40.2 kcal/mol.
Consider GATCAGTAACCTGATC ((((((....)))))), for which the Tm in data set [1] turned out to be 47.4 °C. In addition, the folding enthalpy in data set [2] is -27.6 kcal/mol.
Taken in the same sequence, the figures for GATCAGTAATCTGATC ((((((....)))))) were 48.6 °C and -36 kcal/mol.
As to GATCAGTAGACTGATC ((((((....)))))), in data set [1], the Tm was 51.5 °C. Also, in data set [2], the folding enthalpy was -40.7 kcal/mol.
As for GATCAGTCACTGATC ((((((...)))))), the Tm in data set [1] was determined as 50.1 °C. The folding enthalpy in data set [2] is -39.9 kcal/mol.
As for GATCAGTCTTCTGATC ((((((....)))))), in data set [1], the Tm came to 51.2 °C. The folding enthalpy in data set [2] was -37.8 kcal/mol.
The like results for GATCAGTGAACTGATC ((((((....)))))) were, in that order, 52.6 °C and -36.2 kcal/mol.
